# Screening results (PubChem)
# Only some compounds are listed: those with a hit (about 2.5% of all), similar ones and a draw of the others.
# MEKK2wt PB1 HTS: raises or lowers MEK5 binding to wildtype human MEKK2 PB1 domain | binding response (% of control), % at 10 µM | hit rate 1.1% among 290,000 | bead flow cytometry, Alexa488-MEK5 binding to MEKK2 WT; actives lie on both sides | Q9Y2U5; in the data active means binding response below about 67% or above about 130%
# MEKK2 mut-MEK5: signal of MEK5 binding to mutant human MEKK2 PB1 domain. bead flow cytometry, Alexa488-MEK5 binding to MEKK2 mutant. percent response, % at 10 µM. hit rate 0.35% among 290,000. AID 1530; in the data active means percent response above about 24%, passing the limit was not always enough
# Rce1 inhib: blocks yeast Ras-converting enzyme; calls only; hit rate 0.27% among 290,000; AID 2563; yeast membranes, quenched prenylated peptide cleavage fluorescence;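 active means fall in fluorescence gain of 50% or more versus controls, with final raw signal at or below 3038400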;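 further: plate controls were neutral control wells for no effect and wells lacking membranes for full effect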
# Target sequence (Q03530 whole entry, looked up): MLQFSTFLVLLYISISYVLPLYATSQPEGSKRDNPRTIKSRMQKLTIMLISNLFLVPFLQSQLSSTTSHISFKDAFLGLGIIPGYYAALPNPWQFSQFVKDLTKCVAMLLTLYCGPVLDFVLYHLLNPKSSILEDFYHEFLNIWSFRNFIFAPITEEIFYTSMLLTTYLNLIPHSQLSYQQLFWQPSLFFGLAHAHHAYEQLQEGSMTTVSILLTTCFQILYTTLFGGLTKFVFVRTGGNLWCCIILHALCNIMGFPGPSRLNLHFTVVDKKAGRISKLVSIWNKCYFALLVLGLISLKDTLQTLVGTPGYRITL
# UCH37 inh: blocks the human deubiquitinase UCH37. Q9Y5K5. purified proteasome/UCH37, Ub-AMC cleavage fluorescence. inhibition, % (no concentration beside the values). hit rate 0.33% among 330,000. AID 588478;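 active means mean inhibition over replicate wells above about 20%, limit read from the data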;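 further: 0% = compound-free wells with enzyme and 100% = wells lacking proteasome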
# Target sequence (Q9Y5K5 whole entry, looked up): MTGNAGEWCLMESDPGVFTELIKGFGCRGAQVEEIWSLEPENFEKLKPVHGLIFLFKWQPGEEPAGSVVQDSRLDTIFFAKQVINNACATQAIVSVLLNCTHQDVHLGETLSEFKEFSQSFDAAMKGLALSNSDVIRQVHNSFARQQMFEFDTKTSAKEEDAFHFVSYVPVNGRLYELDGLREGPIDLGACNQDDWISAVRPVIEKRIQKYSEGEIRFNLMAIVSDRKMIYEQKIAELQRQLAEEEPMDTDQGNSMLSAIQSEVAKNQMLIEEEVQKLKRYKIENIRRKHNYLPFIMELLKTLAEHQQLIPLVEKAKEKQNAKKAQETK
#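 system = Proteasome-associated human UCH37 deubiquitinase | amount = 0.15 nM proteasome as dispensed | medium = pH 7.4 Tris-HCl (50 mM) with ovalbumin, ATP-MgCl2, DTT | incubation = 30 min preincubation with enzyme, 25 min cleavage at room temperature | detection = AMC fluorescence 355/460 nm | read-out basis = percent inhibition | controls = no-proteasome and no-compound wells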
# MEKK3 PB1 HTS: MEKK3-MEK5 PB1 interaction, increase or decrease. Q99759. bead-based flow cytometry, Alexa488-MEK5 binding to MEKK3; actives lie on both sides; 0 = blocked by unlabeled MEK5, 100 = vehicle. binding response (% of control), % at 10 µM. hit rate 1.4% among 290,000;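 active means binding response more than 3 SD above or below the average of its plate-row segment, actives on both sides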;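 further: Alexa488 bead fluorescence after subtracting the streptavidin-only scavenger bead signal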
# T cell HTS: T cell immune modulators affecting CD8 T cell-vesicle binding | response (vesicle binding), % at 7 µM | 2C CD8+ T cell-vesicle binding, flow cytometry; stronger effect = lower value | hit rate 0.068% among 330,000;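 active means response, share of CD8 T cells binding vesicles, and their 90th percentile fluorescence all below set limits, cut at about 80% in these data, passing the limit was not always enough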;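 further: values below 100% mean blocked vesicle binding to the CD8+ T cells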
#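 Material: murine 2C transgenic CD8+ T lymphocytes / Also added: QL9-peptide-loaded Drosophila micro-vesicles bearing Ld, ICAM-1 and B7-1 / Schedule: binding step 1.5 h, 37 °C, antibody labelling 20 min, ice / Signal: flow cytometry, PE anti-B7-1 (FL2) versus Alexa647 anti-CD8 (FL8), PFA-fixed / Evaluation: percent CD8+ FL2 mean versus row control / Benchmarks: naked versus QL9-loaded vesicles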
# MEKK2wt confirm: raises or lowers MEK5 binding to wildtype human MEKK2, retest; bead flow cytometry, Alexa488-MEK5 binding to MEKK2 WT; actives lie on both sides; shares compounds with MEKK3 PB1 HTS; AID 1892; binding response (% of control), % at 10 µM; hit rate 2.4% among 5,900; in the data active means binding response below about 16% or above about 210%; inactive means in between
# MEKK2mut-MEK5: signal of MEK5 binding to mutant human MEKK2, retest. shares compounds with MEKK3 PB1 HTS. bead flow cytometry, Alexa488-MEK5 binding to MEKK2 mutant. percent response, % at 10 µM. hit rate 2% among 5,900. AID 1893; in the data active means percent response mostly above about 71%, no sharp cut-off; inactive means mostly below about 38%;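 further: higher means compound restores mutant binding toward wildtype level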
# MEKK3 confirm: MEKK3-MEK5 PB1 inhibition, single concentration confirmation. bead flow cytometry, Alexa488-MEK5 binding to MEKK3; stronger effect = lower value. shares compounds with MEKK3 PB1 HTS. binding response (% of control), % at 10 µM. hit rate 1.8% among 5,900;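 active means binding response below 72% of control, or above a set upper limit, though filed actives all read lower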;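 further: 100% = DMSO only wells and 0% = binding blocked by excess unlabeled MEK5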
# An asterisk follows results filed as active; i = inactive; / = no result shown; + = active, no number; ! = not active in a repeat; [ ] = remark or other dose.
SMILES,MEKK2wt PB1 HTS,MEKK2 mut-MEK5,Rce1 inhib,UCH37 inh,MEKK3 PB1 HTS,T cell HTS,MEKK2wt confirm,MEKK2mut-MEK5,MEKK3 confirm
COc1ccc(OC)c(Nc2nc(NCc3ccco3)c3ccccc3n2)c1,206*,24*,i,-44,117,454,175,61,109
CCC(=O)N[C@@H]1CC(C(C)(C)NC(=O)CC)CC=C1C (stereo not given in full),1.0*[inhibitor],-21,i,1,2.0*[inhibitor],446,105,3,101
CN(C)/C=C1\N=C(c2ccc3c(c2)OCO3)OC1=O,102,9,i,17,99,372,/,/,/
Cc1c(NC(=O)c2cccs2)cccc1[N+](=O)[O-],104,4,i,1,82,171,/,/,/
Cc1ccc(C(=O)N/C(=C\c2ccc(-c3cccc([N+](=O)[O-])c3)o2)C(=O)NCCCN(C)C)cc1,141*,22,i,15,112,200,113,6,95
Cc1ccc(-c2nc3ccccc3s2)cc1NC(=O)c1ccc2c(c1)OCO2,-2.0*[inhibitor],-21,i,-9,1.0*[inhibitor],234,102,0,106
CCC(C)(C)c1ccc(Oc2cccc(C(=O)O)c2)cc1,102,6,i,-1,107,75,/,/,/
CCOC(=O)C(C)Sc1nc(=O)n2cc(C)ccc2n1 (stereo not given),54,-15,i,-14,45*[inhibitor],449,117,7,103
Cc1ccc(N(Cc2cc3ccc(C)cc3[nH]c2=O)C(=O)c2ccco2)c(C)c1,117,22,i,-7,132*,356,102,5,107
CC(=O)N=c1c(C#N)cc2c(=O)n3ccccc3nc2n1Cc1ccccc1,105,1,i,-169,135*,287,114,14,91
NC(=NOC(=O)Cc1ccc([N+](=O)[O-])cc1)c1ccccn1,/,/,/,3,/,/,/,/,/
O=C(CSc1nc(-c2ccccc2)c(-c2ccccc2)[nH]1)Nc1ccc2c(c1)OCO2,113,1,i,-11,146*,215,95,-3,104
c1ccc(CN(CC2=NCCN2)c2ccccc2)cc1,105,5,i,4,92,501,/,/,/
CCc1ccc(C(=O)COC(=O)c2cccnc2Cl)cc1,74,-16,i,1,72*[inhibitor],304,100,-3,103
COC(=O)c1sc(-c2ccc(Cl)cc2)cc1NC(=O)c1ccccc1C(=O)O,67,-14,i,2,66*[inhibitor],130,104,3,105
COc1ccc(C2C3=C(CC(C)(C)CC3=O)Nc3c2c(=O)n(C)c(=O)n3C)cc1OC (stereo not given),119,1,i,5,128*,i,108,1,104
NS(=O)(=O)c1ccc(NS(=O)(=O)c2ccc(NC(=S)Nc3ccccc3)cc2)cc1,99,1,i,4,4.0*[inhibitor],317,101,-6,102
CCOC(=O)C1CCN(C(=O)COC(=O)COc2ccc(Cl)cc2)CC1,53,-17,i,-1,37*[inhibitor],115,100,-6,101
COc1cc(C=NNC(=O)[C@H](Cc2c[nH]c3ccccc23)NC(=O)OCC(C)C)cc([N+](=O)[O-])c1O,/,/,/,18,/,/,/,/,/
O=C(CNc1ccccc1)N/N=C/c1ccc([N+](=O)[O-])cc1,106,0,i,/,134*,520,100,3,102
COc1ccc(CCNC(=O)c2c(C)nn(CC(C)C)c2Cl)cc1OC,102,-2,i,-1,99,228,/,/,/
COc1cc(C=NNc2ccccc2)ccc1O,/,/,/,-1,/,/,/,/,/
C=CCc1cc(C=NNC(=O)CSc2nnc(CCCc3ccc(OC)cc3)o2)cc(OC)c1O,/,/,/,6,/,/,/,/,/
COC(=O)Cn1c(N2CCCC2)nc2c1c(=O)n(C)c(=O)n2C,115,30*,i,4,112,268,101,-3,101
CCCNCc1cc(Br)ccc1OCC(=O)NCCc1ccccc1,101,-1,i,-1,111,249,/,/,/
SMILES,MEKK2wt PB1 HTS,MEKK2 mut-MEK5,Rce1 inhib,UCH37 inh,MEKK3 PB1 HTS,T cell HTS,MEKK2wt confirm,MEKK2mut-MEK5,MEKK3 confirm
CCCCNC(=S)N/N=C1\C(=O)c2cccc3cccc1c23,74,-5,i,4,71*[inhibitor],616,97,-3,97
CC1=NN(c2ccc(C)cc2)C(=O)/C1=C\C=C\c1ccccc1,100,-2,i,1,97,139,/,/,/
O=C(NC(=S)NNC(=O)c1cnccn1)c1ccc(Cl)cc1,-10*[inhibitor],-25,i,4,2.0*[inhibitor],574,112,12,107
CCN(CC)CCOC(=O)c1ccc(N/C=C(/C#N)c2nc(-c3ccc4c(c3)OCO4)cs2)cc1,58*[inhibitor],4,i,/,22*[inhibitor],503,101,-20,39*
CCn1c(SCC(=O)N2CCCC2)nc2ccccc2c1=O,52*[inhibitor],5,i,-1,74*[inhibitor],356,105,7,109
COc1ccccc1/C=C/C=NNC(=O)c1cc(-c2ccc(C)o2)[nH]n1,/,/,/,3,/,/,/,/,/
CN1CCN(c2ccc(NC(=O)c3ccc(-c4ccc(Br)cc4)o3)cc2)CC1,168*,35,i,7,99,124,173,38,104
CN(C)CCCN(C(=O)CCc1ccccc1)c1nc2ccc(F)cc2s1,135,5,i,6,129*,558,144,26,106
CON=C(CN1CCCCC1)c1ccc(Cl)cc1,/,/,/,4,/,/,/,/,/
CCn1c(COc2ccc(=O)n(-c3ccccc3)n2)n[nH]c1=S,117,4,i,4,129*,134,89,-8,94
Cc1ccc(-c2csc(NN=Cc3ccco3)n2)cc1,/,/,/,1,/,/,/,/,/
